Data on 22 compounds can be found in ChEMBL document CHEMBL3351896, “Small Molecule that Reverses Dexamethasone Resistance in T-cell Acute Lymphoblastic Leukemia (T-ALL)” (ACS Med Chem Lett, 2014).

Experiment [1] is described as follows: Growth inhibition of human CUTLL1 cells in absence of 1 uM dexamethasone after 48 hrs by alamar blue assay. The note with it: CUTLL1, 48 h. Format: functional, cell-based. Summed up:
(§1)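 CUTLL1 cells given compound alone or with dexamethasone 1 μM. Growth inhibition measured by alamar blue after 48 h.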
(The colour change of resazurin is a common sign of viable cells or microbes.)

Experiment [2] can be described thus: Growth inhibition of human CUTLL1 cells in presence of 1 uM dexamethasone after 48 hrs by alamar blue assay. Format: functional, cell-based. To be noted: CUTLL1, 48 h. Summed up:
as §1

In experiment [3] the test system is CUTLL1. Description: Growth inhibition of human CUTLL1 cells at 12.5 to 50 uM in presence of 1 uM dexamethasone and 1 uM […] and glucocorticoid receptor antagonist RU486 after 24 hrs by alamar blue assay.
The subject of experiment [4] is CUTLL1. Nature of the experiment: Induction of PARP1 cleavage in human CUTLL1 cells at 1 uM after 24 hrs by western blotting method. Format: functional, cell-based.
Experiment [5] relates to CUTLL1. Description: Growth inhibition of human CUTLL1 cells with low GR expression levels after 48 hrs by alamar blue assay. Format: functional, cell-based. Summed up: (§2)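 Human CUTLL1 T-ALL cells engineered to express high (overexpressed) or low (knockdown) glucocorticoid receptor levels. Exposed to compound alone or with 1 μM dexamethasone. Alamar blue growth inhibition read after 48 h.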

The test system of experiment [6] is CUTLL1. Nature of the experiment: Growth inhibition of human CUTLL1 cells with high GR expression levels after 48 hrs by alamar blue assay. Format: functional, cell-based. Summed up: as §2
The target in experiment [7] is T1, Gamma-secretase (Homo sapiens) (UniProt Q96BI3+Q9NZ42+Q8WW43+P49768+Q92542+P49810). Nature of the experiment: Inhibition of gamma secretase in human CUTLL1 cells assessed as effect on NOTCH cleavage level at 100 nM after 24 hrs by Western blotting. Format: cell-based. In general terms: In western blotting, separated proteins are transferred to a membrane and probed.

The target in experiment [8] is T1, Gamma-secretase (Homo sapiens). Description: Inhibition of gamma secretase in human CUTLL1 cells assessed as effect on NOTCH cleavage level at 100 nM in presence of 1 uM dexamethasone after 24 hrs by Western blotting. Format: cell-based. The procedure, abridged:
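Dexamethasone-resistant human T-ALL CUTLL1 cells were treated for 24 h with the gamma-secretase inhibitor at 100 nM together with dexamethasone at 1 μM. Intracellular NOTCH (ICN) protein was then measured by Western blot.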

pEC50: −log10 of the molar value. Activity calls are given as the source filed them. The calls are words filed in the database; no cut-off is given here.

Regarding `Nc1ncc(-c2cc(Cl)nc(Cl)c2)c(C2CC2)n1`, the values for the pEC50 in experiment [1] and in experiment [2] were 5.00 and 5.12, respectively.
The matching figures for `Nc1ncc(-c2ccnc(Cl)c2)c(C2CC2)n1`: under 4.00 and under 4.00.
In the same order, the values of `C=Cc1cnccc1-c1cnc(N)nc1C1CC1` are 4.52 and 4.54.
As for `Nc1ncc(-c2ccnc(-c3ccoc3)c2)c(C2CC2)n1`, the pEC50 (in general, the negative decadic logarithm of the EC50, by convention in mol/L) in experiment [1] is under 4.00; in experiment [2], 4.80. The “growth inhibition (GI)” value in experiment [3] is “inactive”.
Consider `Nc1ncc(-c2ccncc2-c2ccccc2)c(C2CC2)n1`, for which the pEC50 in experiment [1] and in experiment [2] was under 4.00 throughout.
`Nc1ncc(-c2ccnc(F)c2)c(C2CC2)n1`: the negative logarithm of the EC50 (pEC50) in experiment [1] and in experiment [2] was under 4.00 throughout.
Regarding `Nc1ncc(-c2ccnc3ccccc23)c(C2CC2)n1`, the pEC50 in experiment [1] and in experiment [2] was under 4.00 throughout.
With `Nc1ncc(-c2ccncc2)c(-c2ccoc2)n1`, the negative-log EC50 (pEC50) in experiment [1] and in experiment [2] was under 4.00 each time.
For `Nc1ncc(-c2ccncc2)cn1`, the pEC50 in experiment [1] and in experiment [2] was under 4.00 each time.
Take `C[C@@H]1C[C@H]2[C@@H]3CCC4=CC(=O)C=C[C@]4(C)[C@@]3(F)[C@@H](O)C[C@]2(C)[C@@]1(O)C(=O)CO`: the outcome in experiment [4] was inactive. Moreover, in experiment [5], the “growth inhibition (GI)” value was “inactive”. Also, in experiment [6], the “growth inhibition (GI)” value is “Active”.
In the case of `Nc1ncc(-c2ccccn2)c(C2CC2)n1`, the pEC50 in experiment [1] and in experiment [2] was under 4.00 each time.
As to `C[C@H](NC(=O)Cc1cc(F)cc(F)c1)C(=O)N[C@H]1N=C(c2ccccc2)c2ccccc2N(C)C1=O`, the inhibition result in experiment [7] and in experiment [8] was “Active” in each case.
Regarding `Nc1ncc(-c2ccccc2)c(C2CC2)n1`, the pEC50 in experiment [1] and in experiment [2] was under 4.00 each time.
Consider `CC(C)c1nc(N)ncc1-c1ccncc1`, for which the pEC50 in experiment [1] and in experiment [2] was under 4.00 each time.
In the case of `COc1ccc(-c2cnc(N)nc2C2CC2)cc1`, the pEC50 in experiment [1] and in experiment [2] was under 4.00 each time.
For the compound `Nc1ncc(-c2ccncc2)c(C2CCC2)n1`, the negative logarithm of the EC50 (pEC50) in experiment [1] and in experiment [2] was under 4.00 each time.
With `Nc1ncc(-c2ccncc2)c(-c2ccccc2)n1`, the pEC50 in experiment [1] and in experiment [2] was under 4.00 throughout.
Take `Nc1ncc(-c2ccncc2-c2ccoc2)c(C2CC2)n1`: the pEC50 in experiment [1] and in experiment [2] was 4.55 in each case.
On to `Nc1ncc(-c2cccnc2)c(C2CC2)n1`, for which the pEC50 in experiment [1] and in experiment [2] was under 4.00 each time.
As to `Cc1nc(N)ncc1-c1ccncc1`, the pEC50 in experiment [1] and in experiment [2] was under 4.00 in each case.
In the case of `Cc1ncc(-c2ccncc2)c(C2CC2)n1`, the pEC50 in experiment [1] and in experiment [2] was under 4.00 in each case.
Consider `Nc1ncc(-c2ccc(F)cc2)c(C2CC2)n1`, for which the pEC50 in experiment [1] and in experiment [2] was under 4.00 throughout.
